Each block holds one molecule with its values, some of them ahead of it. Active and inactive are the calls of the source. No cut-off for these calls is given here.
Experiments:
[1] = target: Cytochrome P450 2D6 (Homo sapiens, UniProt P10635); experiment: Inhibition of CYP2D6 (unknown origin); assay type: ADME
[2] = Intrinsic clearance in rat liver microsomes at […] incubated for 10 mins before NADPH addition by LC/MS method; assay type: ADME; conditions: read-out: CLH
[3] = Fraction unbound in rat plasma at […] incubated for 4 hrs by equilibrium dialysis and LC/MS method; assay type: ADME, cell-free
[4] = target: T1, Steroid 21-hydroxylase (Homo sapiens, UniProt P08686); experiment: Inhibition of human CYP21 expressed in COS7 cells incubated for 1 hr before […] substrate addition by HTRF-based assay; assay type: cell-based, COS-7
T1 sequence (P08686 whole entry): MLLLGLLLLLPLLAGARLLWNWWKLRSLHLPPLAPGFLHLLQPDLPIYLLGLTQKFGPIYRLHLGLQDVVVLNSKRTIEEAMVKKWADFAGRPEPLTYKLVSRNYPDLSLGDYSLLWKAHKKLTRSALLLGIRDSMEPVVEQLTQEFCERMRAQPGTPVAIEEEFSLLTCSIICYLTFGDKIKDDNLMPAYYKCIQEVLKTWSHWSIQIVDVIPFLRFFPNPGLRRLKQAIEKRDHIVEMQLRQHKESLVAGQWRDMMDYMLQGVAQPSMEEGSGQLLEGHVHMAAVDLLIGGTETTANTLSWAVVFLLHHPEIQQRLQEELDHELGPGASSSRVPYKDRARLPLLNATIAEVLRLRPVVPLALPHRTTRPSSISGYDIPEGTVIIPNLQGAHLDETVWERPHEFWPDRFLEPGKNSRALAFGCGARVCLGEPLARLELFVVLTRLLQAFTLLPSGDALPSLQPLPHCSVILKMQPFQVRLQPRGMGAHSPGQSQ

[5] = tested on: Rattus norvegicus; experiment: Dose normalized AUC in Sprague-Dawley rat at 2 mg/kg, po or 1 mg/kg, iv by LC-MS/MS method; assay type: ADME, organism-based; conditions: in vivo
Summary of the method: (§1)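 In the rat pharmacokinetic study, AUC was normalized for dose (μM·h·kg/mg), plasma clearance was expressed in mL/min/kg, and oral bioavailability was calculated.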

[6] = tested on: V79; experiment: Inhibition of rhesus monkey CYP11B2 expressed in V79 cells incubated for 1 hr before 11-deoxycorticosterone substrate addition by HTRF-based assay; assay type: cell-based; conditions: Macaca mulatta
[7] = target: T2, Cytochrome P450 11B2, mitochondrial (Rattus norvegicus, UniProt P30099); experiment: Inhibition of rat CYP11B2 expressed in V79 cells incubated for 1 hr before 11-deoxycorticosterone substrate addition by HTRF-based assay; assay type: cell-based; conditions: v79, 1 h
T2 sequence (P30099 whole entry): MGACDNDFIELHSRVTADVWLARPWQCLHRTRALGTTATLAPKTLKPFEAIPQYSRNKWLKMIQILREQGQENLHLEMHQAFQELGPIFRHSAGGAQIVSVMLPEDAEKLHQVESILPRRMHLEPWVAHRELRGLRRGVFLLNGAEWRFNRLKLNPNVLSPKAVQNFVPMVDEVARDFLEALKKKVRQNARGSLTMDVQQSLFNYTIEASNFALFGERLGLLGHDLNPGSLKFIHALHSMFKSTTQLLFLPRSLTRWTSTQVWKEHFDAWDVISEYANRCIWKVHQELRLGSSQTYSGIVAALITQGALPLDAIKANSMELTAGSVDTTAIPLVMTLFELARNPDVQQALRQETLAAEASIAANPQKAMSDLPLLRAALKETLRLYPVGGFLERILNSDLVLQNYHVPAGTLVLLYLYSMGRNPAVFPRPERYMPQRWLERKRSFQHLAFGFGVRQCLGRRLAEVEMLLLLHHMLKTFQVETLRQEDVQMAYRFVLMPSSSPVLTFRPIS

[8] = target: Cytochrome P450 3A4 (Homo sapiens, UniProt P08684); experiment: Inhibition of CYP3A4 (unknown origin); assay type: ADME
Cytochrome P450 3A4, sequence (P08684 whole entry): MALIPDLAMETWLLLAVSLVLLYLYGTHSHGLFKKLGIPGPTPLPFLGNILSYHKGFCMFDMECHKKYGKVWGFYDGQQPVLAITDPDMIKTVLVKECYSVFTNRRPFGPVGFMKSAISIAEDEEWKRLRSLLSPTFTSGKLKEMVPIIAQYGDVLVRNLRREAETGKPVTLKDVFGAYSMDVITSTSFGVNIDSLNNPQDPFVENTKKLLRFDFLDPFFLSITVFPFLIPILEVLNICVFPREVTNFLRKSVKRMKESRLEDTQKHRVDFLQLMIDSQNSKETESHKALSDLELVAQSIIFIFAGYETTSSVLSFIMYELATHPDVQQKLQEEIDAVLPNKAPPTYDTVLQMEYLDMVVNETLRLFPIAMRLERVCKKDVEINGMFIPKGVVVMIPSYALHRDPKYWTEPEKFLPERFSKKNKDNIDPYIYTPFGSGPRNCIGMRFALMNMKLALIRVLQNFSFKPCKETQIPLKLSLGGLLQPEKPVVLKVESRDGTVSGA

[9] = target: T3, Steroid 17-alpha-hydroxylase/17,20 lyase (Homo sapiens, UniProt P05093); experiment: Inhibition of human CYP17 expressed in COS7 cells incubated for 1 hr before 17-hydroxypregnenolone substrate addition by EIA method; assay type: cell-based, COS-7
T3 sequence (P05093 whole entry): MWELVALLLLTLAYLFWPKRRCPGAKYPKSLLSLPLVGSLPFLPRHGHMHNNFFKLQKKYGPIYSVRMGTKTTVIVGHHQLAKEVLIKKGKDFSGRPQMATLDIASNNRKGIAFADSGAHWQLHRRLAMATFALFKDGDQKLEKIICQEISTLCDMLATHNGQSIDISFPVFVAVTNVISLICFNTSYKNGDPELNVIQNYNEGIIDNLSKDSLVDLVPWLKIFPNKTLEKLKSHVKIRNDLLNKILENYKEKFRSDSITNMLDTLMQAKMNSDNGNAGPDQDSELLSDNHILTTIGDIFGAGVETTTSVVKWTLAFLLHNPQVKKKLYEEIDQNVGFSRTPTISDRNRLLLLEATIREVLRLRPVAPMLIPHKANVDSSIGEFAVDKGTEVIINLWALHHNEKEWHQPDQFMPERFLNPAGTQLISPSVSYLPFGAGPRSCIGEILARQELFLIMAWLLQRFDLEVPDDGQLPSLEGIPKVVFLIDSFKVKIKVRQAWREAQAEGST

[10] = Plasma clearance in Sprague-Dawley rat at 2 mg/kg, po or 1 mg/kg, iv by LC-MS/MS method; assay type: ADME, organism-based; summary of the method: as §1
[11] = species: Homo sapiens; experiment: Selectivity index, ratio of IC50 for CYP19 (unknown origin) to IC50 for human CYP11B2
[12] = target: T4, Aromatase (Homo sapiens, UniProt P11511); experiment: Inhibition of CYP19 (unknown origin) using MFC substrate incubated for 30 mins
T4 sequence (P11511 whole entry): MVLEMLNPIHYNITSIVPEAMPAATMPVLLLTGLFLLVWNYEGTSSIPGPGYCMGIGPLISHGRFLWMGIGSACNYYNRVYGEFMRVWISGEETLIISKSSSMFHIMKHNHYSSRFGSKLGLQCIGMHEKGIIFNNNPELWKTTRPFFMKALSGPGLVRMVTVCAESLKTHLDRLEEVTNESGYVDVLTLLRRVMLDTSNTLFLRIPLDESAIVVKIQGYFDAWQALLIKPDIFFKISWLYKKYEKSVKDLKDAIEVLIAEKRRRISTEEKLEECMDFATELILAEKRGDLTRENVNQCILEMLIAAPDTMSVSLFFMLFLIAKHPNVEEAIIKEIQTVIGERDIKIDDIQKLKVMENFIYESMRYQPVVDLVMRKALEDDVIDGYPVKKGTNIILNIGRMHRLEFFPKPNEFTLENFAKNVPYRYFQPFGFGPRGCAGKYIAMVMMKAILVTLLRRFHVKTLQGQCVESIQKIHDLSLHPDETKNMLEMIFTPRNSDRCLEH

[13] = Oral bioavailability in Sprague-Dawley rat at 2 mg/kg by LC-MS/MS method; assay type: ADME, organism-based; conditions: in vivo; summary of the method: as §1
[14] = target: Cytochrome P450 2C9 (Homo sapiens, UniProt P11712); experiment: Inhibition of CYP2C9 (unknown origin); assay type: ADME
Cytochrome P450 2C9, sequence (P11712 whole entry): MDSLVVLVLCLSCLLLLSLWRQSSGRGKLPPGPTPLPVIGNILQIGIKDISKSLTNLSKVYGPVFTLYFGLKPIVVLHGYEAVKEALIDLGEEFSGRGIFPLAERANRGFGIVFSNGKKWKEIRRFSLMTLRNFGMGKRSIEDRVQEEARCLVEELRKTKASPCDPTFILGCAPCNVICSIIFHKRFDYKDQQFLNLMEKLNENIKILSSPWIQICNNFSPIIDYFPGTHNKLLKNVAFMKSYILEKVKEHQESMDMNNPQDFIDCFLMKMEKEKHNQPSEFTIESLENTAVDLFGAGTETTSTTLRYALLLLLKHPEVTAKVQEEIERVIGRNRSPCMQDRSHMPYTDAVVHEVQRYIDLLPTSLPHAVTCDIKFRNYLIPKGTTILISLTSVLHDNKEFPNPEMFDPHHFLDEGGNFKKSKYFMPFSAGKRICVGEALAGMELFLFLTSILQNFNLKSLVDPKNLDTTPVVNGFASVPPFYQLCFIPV

[15] = species: Homo sapiens; experiment: Selectivity index, ratio of IC50 for human CYP11B1 to IC50 for human CYP11B2
Summary of the method: (§2)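 Human CYP11B2 and CYP11B1 inhibition was tested in cell-based assays. Selectivity was taken as the hCYP11B1 IC50 divided by the hCYP11B2 IC50.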

[16] = target: T5, Cytochrome P450 11B2, mitochondrial (Homo sapiens, UniProt P19099); experiment: Inhibition of human CYP11B2 expressed in V79 cells incubated for 1 hr before 11-deoxycorticosterone substrate addition by HTRF-based assay; assay type: cell-based; summary of the method: as §2
T5 sequence (P19099 whole entry): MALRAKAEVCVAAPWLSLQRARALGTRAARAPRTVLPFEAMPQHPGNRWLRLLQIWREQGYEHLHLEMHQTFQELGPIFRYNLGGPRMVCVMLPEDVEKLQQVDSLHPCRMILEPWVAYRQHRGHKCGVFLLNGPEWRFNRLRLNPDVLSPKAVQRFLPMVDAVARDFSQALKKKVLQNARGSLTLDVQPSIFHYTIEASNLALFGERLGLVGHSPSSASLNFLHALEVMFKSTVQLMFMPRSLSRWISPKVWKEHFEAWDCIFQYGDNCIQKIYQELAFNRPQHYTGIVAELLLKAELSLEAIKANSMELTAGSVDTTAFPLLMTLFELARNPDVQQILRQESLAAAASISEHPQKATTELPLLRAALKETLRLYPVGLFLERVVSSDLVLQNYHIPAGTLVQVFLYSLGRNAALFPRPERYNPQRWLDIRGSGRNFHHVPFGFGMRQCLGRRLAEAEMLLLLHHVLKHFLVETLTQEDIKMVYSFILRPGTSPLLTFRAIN

[17] = Intrinsic clearance in rhesus monkey liver microsomes at […] incubated for 10 mins before NADPH addition by LC/MS method; assay type: ADME, Macaca mulatta; conditions: read-out: CLH
[18] = tested on: Rhesus monkey; experiment: Dose normalized AUC in rhesus monkey at 1 mg/kg, po or 0.5 mg/kg, iv by LC-MS/MS method; assay type: ADME, organism-based, Macaca mulatta; conditions: in vivo
[19] = species: Homo sapiens; experiment: Selectivity index, ratio of IC50 for CYP2C9 (unknown origin) to IC50 for human CYP11B2
[20] = species: Homo sapiens; experiment: Selectivity index, ratio of IC50 for CYP2D6 (unknown origin) to IC50 for human CYP11B2
[21] = species: Homo sapiens; experiment: Selectivity index, ratio of IC50 for CYP3A4 (unknown origin) to IC50 for human CYP11B2
[22] = Plasma clearance in rhesus monkey at 1 mg/kg, po or 0.5 mg/kg, iv by LC-MS/MS method; assay type: ADME, organism-based, Macaca mulatta
[23] = target: T6, Cytochrome P450 11B1, mitochondrial (Homo sapiens, UniProt P15538); experiment: Inhibition of human CYP11B1 expressed in V79 cells incubated for 1 hr before 11-deoxycortisol substrate addition by HTRF-based assay; assay type: cell-based; summary of the method: as §2
T6 sequence (P15538 whole entry): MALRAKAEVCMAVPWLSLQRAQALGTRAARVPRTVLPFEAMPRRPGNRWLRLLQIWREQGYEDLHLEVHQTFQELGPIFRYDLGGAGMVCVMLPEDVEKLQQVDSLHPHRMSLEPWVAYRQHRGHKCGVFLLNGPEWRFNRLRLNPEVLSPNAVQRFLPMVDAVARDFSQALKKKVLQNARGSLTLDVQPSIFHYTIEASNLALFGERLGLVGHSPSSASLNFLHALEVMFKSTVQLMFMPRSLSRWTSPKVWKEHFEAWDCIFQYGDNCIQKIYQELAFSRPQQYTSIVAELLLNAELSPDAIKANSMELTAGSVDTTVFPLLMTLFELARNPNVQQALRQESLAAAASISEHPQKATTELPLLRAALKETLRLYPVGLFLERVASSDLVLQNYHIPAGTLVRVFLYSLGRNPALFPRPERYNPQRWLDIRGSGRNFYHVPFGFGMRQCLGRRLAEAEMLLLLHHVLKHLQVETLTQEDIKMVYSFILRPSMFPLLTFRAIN

[24] = Oral bioavailability in rhesus monkey at 1 mg/kg by LC-MS/MS method; assay type: ADME, organism-based, Macaca mulatta; conditions: in vivo
[25] = tested on: Rhesus monkey; conditions: Macaca mulatta; 1 mg/kg

Cytochrome P450 2D6, sequence (P10635 whole entry): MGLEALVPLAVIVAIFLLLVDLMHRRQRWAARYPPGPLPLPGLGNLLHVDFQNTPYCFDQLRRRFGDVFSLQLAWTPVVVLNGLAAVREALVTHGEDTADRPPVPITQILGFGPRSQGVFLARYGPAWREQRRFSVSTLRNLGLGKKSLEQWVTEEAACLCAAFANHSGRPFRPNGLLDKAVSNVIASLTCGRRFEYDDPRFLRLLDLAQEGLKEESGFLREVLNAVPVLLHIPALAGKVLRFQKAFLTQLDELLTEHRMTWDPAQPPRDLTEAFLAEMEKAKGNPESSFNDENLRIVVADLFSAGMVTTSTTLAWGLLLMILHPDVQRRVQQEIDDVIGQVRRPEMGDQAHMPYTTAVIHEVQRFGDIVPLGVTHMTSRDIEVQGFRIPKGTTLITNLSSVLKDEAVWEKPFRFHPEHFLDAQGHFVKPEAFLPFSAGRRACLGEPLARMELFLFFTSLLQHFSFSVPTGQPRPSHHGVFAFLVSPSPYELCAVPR

inhibition (INH) [1]: Not Active | CLint scaled [2]: < 20 mL/min/kg | fraction unbound at 4 h [3]: 0.14 | IC50 [4]: > 10 µM | AUC/dose [5]: 6.55 µM·kg·h/mg | inhibition (INH) [7]: Not Active | IC50 [8]: > 50 µM | IC50 [9]: > 10 µM | clearance [10]: 7 mL/min/kg | Ratio IC50 [11]: 500 | IC50 [12]: 1.27 µM | bioavailability [13]: 94% | inhibition (INH) [14]: Not Active | Ratio IC50 [15]: 140
SMILES: CC(C)(O)c1cncc(-c2nc3cc(F)c(F)cc3n2C2CC2)c1
inhibition [6]: Active

IC50 [4]: > 10 µM | IC50 [16]: 0.0005 µM | CLint scaled [17]: < 20 mL/min/kg | inhibition (INH) [7]: Not Active | IC50 [8]: 8.24 µM | AUC/dose [18]: 2.49 µM·kg·h/mg | IC50 [9]: > 10 µM | Ratio IC50 [15]: 553 | clearance [22]: 19 mL/min/kg | IC50 [23]: 0.258 µM | bioavailability [24]: 88%
SMILES: Cc1c(F)cncc1-c1nc2cc(F)c(F)cc2n1C1CC1
inhibition [6]: Active | Ratio IC50 [19]: > 1000 | Ratio IC50 [20]: > 1000 | Ratio IC50 [21]: > 1000

SMILES: N#Cc1ccc(C2CCCc3cncn32)cc1 (stereo unspecified)
inhibition [25]: Active
